Shown are actives, neighbours in structure and some others; about 2.9% of the full set was active somewhere.
PRMT1 FP inh = PRMT1 methyltransferase inhibitors, primary screen, biochemical, fluorescence polarization; AID 652257, 2013; recombinant PRMT1, activity-based probe fluorescence polarization; 1.3% of 370,000 active; inhibition, % at 2.79 µM;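 active means inhibition above about 21% made by adding two undisclosed values, limit read from the data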
SIAE primary = human SIAE inhibitors, primary screen, biochemical, fluorescence polarization, FP-Rh probe, 1536-well HTS; 0.69% of 370,000 active; inhibition, % at 9.66 µM; AID 1053197, 2014; SIAE FP-Rh probe binding;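 active means inhibition above a cutoff: mean of compounds within the control limits plus 3 SD of those, cut at about 17% in these data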;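 further: 0% = plate median of compound wells and 100% = probe without SIAE protein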
ABHD4 inh = ABHD4 inhibitors, primary screen, biochemical, fluorescence polarization, mouse | (Lyso)-N-acylphosphatidylethanolamine lipase (Mus musculus), Q8VD66 | purified mABHD4, FP-Rh probe fluorescence polarization | inhibition, % at 8.92 µM | 0.54% of 370,000 active;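 active means inhibition exceeding the mean over every tested compound plus 3 SD, cut at about 30% in these data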;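 further: 0% = plate median of compound wells and 100% = S159A mutant with DMSO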
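Assay system: mouse ABHD4 enzyme, wild type / Also added: fluorescent activity-based probe FP-Rh / Doses: single nominal dose of 8.92 µM, 0.89% DMSO final / Timing: 45 min compound pre-incubation plus 60 min probe step, 25 °C / Signal: FP readout, ex 525 nm / em 598 nm / Control set: S159A mutant/DMSO as 100%, compound-well median as 0%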
PAD4 FP inh = human PAD4 inhibitors, primary screen, biochemical, fluorescence polarization, 1536-well format | recombinant PAD4, RCA probe fluorescence polarization | 0.41% of 330,000 active | AID 485272, 2010 | Protein-arginine deiminase type-4 (Homo sapiens), Q9UM07 | inhibition, % at 6.36 µM;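 active means percent inhibition above a cutoff equal to the mean of all tested compounds plus 3 SD, cut at about 15% in these data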;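 further: 0% = PAD4 with RCA probe and DMSO and 100% = probe without PAD4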
Target sequence (Q9UM07 whole entry, looked up): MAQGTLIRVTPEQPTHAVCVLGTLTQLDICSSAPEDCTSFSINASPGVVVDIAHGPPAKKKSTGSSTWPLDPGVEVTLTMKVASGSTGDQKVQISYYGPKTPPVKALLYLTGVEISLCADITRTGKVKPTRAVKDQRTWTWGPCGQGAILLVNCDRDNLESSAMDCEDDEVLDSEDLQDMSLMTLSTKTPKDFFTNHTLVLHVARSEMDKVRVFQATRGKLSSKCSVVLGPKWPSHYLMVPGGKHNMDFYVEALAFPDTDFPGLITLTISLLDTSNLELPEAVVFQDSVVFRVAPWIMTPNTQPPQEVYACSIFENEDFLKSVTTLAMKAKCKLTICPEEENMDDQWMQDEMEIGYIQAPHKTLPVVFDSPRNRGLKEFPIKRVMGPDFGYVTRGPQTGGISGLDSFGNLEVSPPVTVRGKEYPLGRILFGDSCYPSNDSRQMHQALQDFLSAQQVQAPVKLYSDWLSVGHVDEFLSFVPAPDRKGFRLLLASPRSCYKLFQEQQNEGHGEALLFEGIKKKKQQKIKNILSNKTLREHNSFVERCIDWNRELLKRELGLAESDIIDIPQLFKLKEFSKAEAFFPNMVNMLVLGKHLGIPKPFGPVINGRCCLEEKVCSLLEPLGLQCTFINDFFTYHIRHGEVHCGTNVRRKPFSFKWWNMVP
TCR-CD3 inh = inhibitors of human TCR-CD3 interaction, primary screen, biochemical, fluorescence, TAMRA-labeled TCR probe; T-cell receptor (TCR); inhibition, % at 9.4 µM; 0.37% of 360,000 active; AID 651800, 2012; in the data active means inhibition above about 19%;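 further: recombinant mutant TCR 2C K166C tagged with TAMRA read by polarization; 0% = receptor in buffer alone and 100% = receptor with positive control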
HTRA1 inh = HTRA1 serine protease inhibitors, primary screen, biochemical, fluorescence polarization, HTS. recombinant HTRA1, FP-rhodamine activity-based probe. Q92743. 0.5% of 340,000 active. inhibition, % at 5.96 µM; in the data active means inhibition above about 36%;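 further: 0% = enzyme with DMSO and 100% = wells lacking enzyme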
PAD4 confirm = human PAD4 inhibitors, confirmation, biochemical, fluorescence polarization | 28% of 1,200 active | recombinant PAD4, RCA probe fluorescence polarization | shares compounds with PAD4 FP inh | inhibition, % at 6.36 µM | AID 488796, 2010;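 active means mean inhibition across replicates above the hit cutoff set by the earlier primary screen, cut at about 15% in these data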;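 further: inhibitors block active-site labeling by the probe so polarization falls; 0% = PAD4 with probe and DMSO and 100% = probe without PAD4 enzyme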
* = called active by the depositor; · = not tested or not shown.

SMILES | PRMT1 FP inh | SIAE primary | ABHD4 inh | PAD4 FP inh | TCR-CD3 inh | HTRA1 inh | PAD4 confirm
CCOC(=O)N1CCN(C(=O)C[C@H]2C[C@@]3(C(=O)OC)C(=C[C@H](COCc4ccccc4)O[C@@H]3C)N(Cc3ccc4c(c3)OCO4)C2=O)CC1 | 1 | 1 | 1 | · | 3 | · | ·
COc1ccc(C2C(C#N)=C(N)Oc3c2c(-c2ccccc2)nn3-c2ccccc2)c(OC)c1OC (stereo not given) | 3 | 10 | 19 | 25* | 8 | -7 | 3
O=C(O)CC1NC(=S)N(c2ccccc2)C1=O (stereo not given) | -1 | -5 | -1 | -4 | 7 | -5 | ·
Cc1nc2ccc(NC(=O)c3ccc(F)cc3F)cc2c(=O)[nH]1 | -2 | 4 | -2 | · | · | · | ·
CC(C)N1Cc2nnn(Cc3ccccc3)c2-c2ccccc2S1(=O)=O | -2 | -1 | -3 | · | · | · | ·
CCNC(=S)NNC(=O)c1csc(C)c1 | 2 | -5 | 2 | 93* | 2 | 5 | 5
CCOc1ccc(N2C(=O)CC(Sc3ccccc3C(=O)O)C2=O)c([N+](=O)[O-])c1 (stereo not given) | 68* | -4 | 9 | 26* | 2 | 1 | 13
CCCCCCCCN1CCS(=O)(=O)N(Cc2ccc(OC)cc2)C(C(=O)OC)C1 (stereo not given) | 1 | 3 | -5 | · | · | · | ·
COc1ccc(NC(=O)CCCNC(=O)Cn2cnc3sc4c(c3c2=O)CCCC4)c(OC)c1 | 3 | -3 | 5 | 35* | -3 | 1 | 4
O=C(O)CSCC(=O)Nc1ccc(-c2nc3ccccc3s2)cc1 | 36* | -21 | -38 | 30* | 7 | · | 31*
COCC(=O)N(CCc1ccc(OC)c(OC)c1)Cc1nc2ccccc2c(=O)[nH]1 | -1 | -2 | 3 | 22* | -6 | 3 | 7
CCOc1ccc(CCNC(=O)c2cc3ccsc3n2C)cc1OCC | 2 | 1 | -8 | · | · | · | ·
O=S(=O)(CCSc1nc2ccccc2s1)c1nc2ccccc2s1 | 10 | 1 | -16 | 50* | -1 | -1 | 41*
Fc1ccc(-c2nc3c4ccccc4ccn3c2Cc2ccsc2)cc1 | 0 | -6 | -1 | · | 1 | · | ·
COC(=O)c1cc2c(c3c4cc(OC)ccc4n(S(=O)(=O)c4cccc(C)c4)c13)C(=O)N(C)C2 | -1 | 1 | -12 | · | 0 | · | ·
NC(=S)N=Nc1c(O)[nH]c2ccc(F)cc12 | 8 | -4 | 9 | -2 | -3 | 7 | ·
COCCn1c(N)c(C(=O)NCC2CCCO2)c2nc3ccccc3nc21 (stereo not given) | 2 | 0 | 6 | 76* | 0 | -8 | -18
Nc1n[nH]c2cc(=O)n(-c3cccc(C(F)(F)F)c3)nc12 | 9 | 6 | 8 | 5 | -9 | 17 | ·
COc1cc(/C=N/NC(=O)c2ccc3nc[nH]c3c2)cc(OC)c1OC(C)=O | -5 | 0 | 9 | · | 3 | -5 | ·
O=S1OC(c2ccccc2)c2cc(Cl)ccc21 (stereo not given) | 1 | 8 | -1 | 40* | -4 | 4 | 35*
Cc1[nH]n(-c2ccccc2)c(=O)c1Sc1ccc(Cl)cc1 | 4 | -5 | 1 | -4 | -3 | -7 | ·
CC1=NN(c2ccccc2)C(=O)C1 | 15 | 4 | -14 | 45* | -3 | 3 | -3
C=CCn1c(NS(=O)(=O)c2ccccc2)c(S(=O)(=O)c2ccc(C)cc2)c2nc3ccccc3nc21 | 0 | 2 | 2 | 76* | -5 | -8 | 14
CC(=O)Nc1ccc(N/C(C)=C/C(=O)c2cccnc2)cc1 | 2 | 5 | 2 | 22* | 5 | 4 | 3
Cc1ccc2nc(-c3ccc(CN4CCC5(CC4)CNc4ccccc45)cc3)c(-c3ccccc3)nc2c1 | -4 | 13 | 6 | · | -3 | · | ·
SMILES | PRMT1 FP inh | SIAE primary | ABHD4 inh | PAD4 FP inh | TCR-CD3 inh | HTRA1 inh | PAD4 confirm
C[C@@H]1COc2cc(N3CCCCC3)ccc2S(=O)(=O)N1 | -1 | 0 | 2 | · | 2 | · | ·
COc1cccc(N2C(=O)CC(Nc3ccc(N4CCOCC4)cc3)C2=O)c1 (stereo not given) | · | · | · | 31* | · | 51* | 2
COc1ccc(Cn2cc(COC(=O)Nc3ccc(F)cc3)nn2)cc1 | -2 | -1 | 0 | · | · | · | ·
COc1ccc(C(=O)NNC(=S)NC(=O)c2cc(-c3ccccc3)nc3ccccc23)cc1 | 4 | -9 | 0 | 15* | 10 | 8 | 6
CCOc1ccc(C2OC34CCCCC3C(C#N)(C#N)C2(C#N)C(=N)O4)cc1OC (stereo not given) | · | · | · | 35* | · | 35 | 18*
c1ccc(CSC2=NCCCN2)cc1 | 1 | -5 | 3 | 1 | -5 | 4 | ·
COc1ccc(-c2cc(C(=O)NCCN3CCOCC3)c3ccccc3n2)c(OC)c1 | 3 | 7 | -1 | 17* | 6 | 1 | -1
CS(=O)(=O)c1ccc(N)c(SSc2cc(S(C)(=O)=O)ccc2N)c1 | 87* | 1 | 13 | 45* | -1 | 1 | 52*
CC(C)[C@H](NC(=O)[C@@H]1CSC2c3ccccc3C(=O)N21)C(=O)NCc1ccco1 (stereo not given in full) | 5 | 3 | 5 | -3 | -2 | 0 | ·
Cc1ccc(NS(=O)(=O)c2cccc(C(=O)N3CCCCCCC3)c2)cc1 | 5 | 4 | 1 | -2 | -3 | -6 | ·
c1cc2c(cc1C1=NNC(=NC3CC3)SC1)OCCO2 | 46* | 0 | 12 | 41* | -1 | 3 | 7
COc1ccc(C(=O)c2[nH]c(N)c(C(=O)c3ccccc3)c2-c2ccc(OC)c(OC)c2)cc1 | 1 | 8 | 14 | · | · | · | ·
CN[C@H]1C[C@H]2c3[nH]c4cccc(-c5ccc6c(c5)OCO6)c4c3CCN2C[C@H]1[C@H](C)O | 0 | 15 | 10 | · | · | · | ·
COc1ccc(/C=N/Nc2nnc(C)n2N)cc1OC | -2 | 1 | 2 | 25* | 2 | 5 | 5
CC1C(=O)NN=C1c1ccc([N+](=O)[O-])cc1 (stereo not given) | 4 | 8 | -5 | · | 2 | 5 | ·
CCc1nnc(N/N=C/c2ccccc2Cl)n1N | 5 | 3 | 7 | 36* | -3 | 3 | 1
N#Cc1ccc(OCCCN2CCC(C(O)(c3ccccc3)c3ccccc3)CC2)cc1 | -1 | -4 | 8 | · | 1 | · | ·
Cc1noc(C)c1S(=O)(=O)NCc1ccc2c(c1)OCO2 | -6 | -7 | -2 | 25* | 1 | 1 | 0
